PMC3653324 (Translational stroke research, 2012)

Experiments:
[1] = system: S. typhimurium TA989; assay: Ames test for mutagenicity, frame-shift strain; type: cell-based; conditions: first TA98 column; for TA98+S9: with S9, up to 10 μM; for TA98−S9: without S9, up to 10 μM
[2] = system: H4IIE cells; assay: CeeTox membrane toxicity; conditions: 24 hr, α-GST leakage
[3] = system: Caspase 3; assay: CeeTox apoptosis; type: cell-based, rat; conditions: H4IIE cells; for Caspase 3 Activity (Index/Dose): dose: dose at which the index was seen; for Caspase 3 Activity (Index/Dose): index: index of RFU
[4] = system: H4IIE cells; assay: CeeTox cell mass; conditions: 24 hr
[5] = target: T1, CYP1A2 (Homo sapiens, UniProt P05177); assay: Cloe Screen Cytochrome P450 Inhibition assay; type: in vitro ADME; conditions: for CYP1A2 inhibition classification: classified from IC50
T1 sequence (P05177 1-516): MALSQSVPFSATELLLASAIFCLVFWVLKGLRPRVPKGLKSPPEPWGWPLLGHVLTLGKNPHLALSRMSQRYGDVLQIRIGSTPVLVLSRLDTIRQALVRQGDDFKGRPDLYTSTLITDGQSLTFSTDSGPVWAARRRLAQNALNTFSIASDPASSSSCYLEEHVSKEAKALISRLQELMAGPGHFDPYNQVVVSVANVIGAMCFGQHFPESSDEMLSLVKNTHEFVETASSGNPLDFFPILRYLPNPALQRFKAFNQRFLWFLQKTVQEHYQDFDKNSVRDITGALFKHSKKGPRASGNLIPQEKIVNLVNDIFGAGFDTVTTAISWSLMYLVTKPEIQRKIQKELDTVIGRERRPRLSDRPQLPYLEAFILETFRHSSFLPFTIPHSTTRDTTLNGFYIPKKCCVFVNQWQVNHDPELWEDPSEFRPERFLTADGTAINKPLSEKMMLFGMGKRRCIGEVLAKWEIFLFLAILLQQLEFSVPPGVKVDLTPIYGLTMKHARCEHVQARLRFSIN

[6] = system: 8-Isoprostane (8-ISO); assay: CeeTox lipid peroxidation measured as 8-isoprostane; conditions: H4IIE cells, 8-ISO score
[7] = target: CYP2C19 (Homo sapiens, UniProt P33261); assay: Cloe Screen Cytochrome P450 Inhibition assay; type: in vitro ADME
Chain of CYP2C19 (P33261 whole entry): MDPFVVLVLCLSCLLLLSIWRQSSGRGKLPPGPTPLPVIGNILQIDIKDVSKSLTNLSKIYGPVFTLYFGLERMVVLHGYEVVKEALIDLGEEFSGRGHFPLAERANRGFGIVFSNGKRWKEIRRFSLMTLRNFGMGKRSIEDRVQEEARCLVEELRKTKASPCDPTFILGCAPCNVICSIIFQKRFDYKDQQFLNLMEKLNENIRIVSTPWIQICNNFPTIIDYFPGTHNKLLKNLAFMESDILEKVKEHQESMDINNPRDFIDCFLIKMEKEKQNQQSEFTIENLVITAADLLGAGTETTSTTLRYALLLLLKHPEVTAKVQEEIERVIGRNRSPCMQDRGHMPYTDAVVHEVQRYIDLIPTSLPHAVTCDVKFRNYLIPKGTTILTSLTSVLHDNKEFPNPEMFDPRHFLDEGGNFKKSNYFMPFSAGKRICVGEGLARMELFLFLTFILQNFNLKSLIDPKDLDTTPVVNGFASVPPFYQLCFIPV

[8] = system: H4IIE cells; type: cell-based; conditions: 24 hr
[9] = system: H4IIE cells; assay: CeeTox cellular ATP content; conditions: 24 hr
[10] = system: P-glycoprotein (PgP); assay: P-glycoprotein; type: cell-based, rat; conditions: H4IIE cells, MTT, 24 hr, single exposure concentration (20 or 50 μM), without CSA
[11] = target: CYP2D6 (Homo sapiens, UniProt P10635); assay: Cloe Screen Cytochrome P450 Inhibition assay; type: in vitro ADME
Chain of CYP2D6 (P10635 whole entry): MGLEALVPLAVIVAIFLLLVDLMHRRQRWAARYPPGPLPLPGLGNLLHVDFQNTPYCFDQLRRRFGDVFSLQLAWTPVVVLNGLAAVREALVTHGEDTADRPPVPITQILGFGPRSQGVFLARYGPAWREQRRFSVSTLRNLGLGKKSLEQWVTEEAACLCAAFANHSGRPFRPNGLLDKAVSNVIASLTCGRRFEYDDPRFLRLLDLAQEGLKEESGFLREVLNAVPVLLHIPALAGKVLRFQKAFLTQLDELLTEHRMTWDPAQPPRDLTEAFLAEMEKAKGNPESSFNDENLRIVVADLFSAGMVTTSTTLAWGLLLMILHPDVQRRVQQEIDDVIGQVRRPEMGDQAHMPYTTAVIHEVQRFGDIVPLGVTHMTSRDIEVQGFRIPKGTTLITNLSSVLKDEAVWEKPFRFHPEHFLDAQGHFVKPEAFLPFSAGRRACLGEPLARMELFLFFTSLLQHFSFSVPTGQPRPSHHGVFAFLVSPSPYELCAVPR
Outline: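 Run blinded. […] Metabolite formation was monitored by LC-MS/MS. IC50 was calculated from the decrease in metabolite formation relative to vehicle control. Quinidine served as positive control inhibitor.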

[12] = target: CYP2C9 (Homo sapiens, UniProt P11712); assay: Cloe Screen Cytochrome P450 Inhibition assay; type: in vitro ADME
Chain of CYP2C9 (P11712 whole entry): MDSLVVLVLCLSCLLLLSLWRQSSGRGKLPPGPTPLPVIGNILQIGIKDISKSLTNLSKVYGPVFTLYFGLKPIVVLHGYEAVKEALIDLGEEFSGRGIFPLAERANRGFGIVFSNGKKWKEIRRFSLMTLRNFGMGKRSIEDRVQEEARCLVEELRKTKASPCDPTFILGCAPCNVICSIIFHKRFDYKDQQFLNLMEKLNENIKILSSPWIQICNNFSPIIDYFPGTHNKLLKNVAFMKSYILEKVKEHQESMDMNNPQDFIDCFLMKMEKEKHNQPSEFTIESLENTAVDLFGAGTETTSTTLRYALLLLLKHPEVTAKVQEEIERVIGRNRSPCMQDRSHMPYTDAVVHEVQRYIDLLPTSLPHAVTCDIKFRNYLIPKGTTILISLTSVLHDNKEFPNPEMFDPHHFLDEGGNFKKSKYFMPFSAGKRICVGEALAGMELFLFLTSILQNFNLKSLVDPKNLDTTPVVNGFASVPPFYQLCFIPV

[13] = target: CYP3A4 (Homo sapiens, UniProt P08684); assay: Cloe Screen Cytochrome P450 Inhibition assay; type: in vitro ADME
Chain of CYP3A4 (P08684 2-503): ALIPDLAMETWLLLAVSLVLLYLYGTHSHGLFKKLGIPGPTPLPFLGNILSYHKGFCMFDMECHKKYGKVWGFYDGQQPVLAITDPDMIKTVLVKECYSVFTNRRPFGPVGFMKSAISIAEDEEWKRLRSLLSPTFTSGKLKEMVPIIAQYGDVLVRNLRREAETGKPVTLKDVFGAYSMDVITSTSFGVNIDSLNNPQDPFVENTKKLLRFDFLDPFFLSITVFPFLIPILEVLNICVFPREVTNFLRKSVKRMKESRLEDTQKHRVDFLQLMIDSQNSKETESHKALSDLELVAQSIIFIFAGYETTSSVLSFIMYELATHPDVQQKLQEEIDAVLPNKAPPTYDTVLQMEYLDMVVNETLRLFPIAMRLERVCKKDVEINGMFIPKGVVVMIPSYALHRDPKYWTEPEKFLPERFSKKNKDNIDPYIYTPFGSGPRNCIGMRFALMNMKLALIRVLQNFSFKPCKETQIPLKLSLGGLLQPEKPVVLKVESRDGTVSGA

[14] = system: Intracellular glutathione (GSH); assay: CeeTox intracellular glutathione; conditions: H4IIE cells
[15] = system: P-glycoprotein (MDR1); assay: BBB penetration; type: in vitro ADME, canine; conditions: dog, MDCK-MDR1
Outline: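 MDCK cells transfected with human MDR1 (P-gp) were grown to a confluent monolayer over 4 days. Test compound was added apically, and A→B transport was followed over 60 min; B→A transport was also measured. Compound on each side was quantified by GC/MS. Papp was calculated for both directions, and efflux ratio = Papp B→A/Papp A→B. High BBB potential: Papp A→B ≥3.0×10⁻⁶ cm/s and efflux <3.0.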

[16] = system: H4IIE cells; assay: CeeTox analysis composite; type: cell-based, rat

| Structure (SMILES) | TA98+S9 [1] | TA98−S9 [1] | MemTox TC50 [2] | Caspase 3 Activity (Index/Dose): dose [3] | Caspase 3 Activity (Index/Dose): index [3] | Cell Mass TC50 [4] | IC50 [5] | CYP1A2 inhibition classification [5] | Membrane Lipid Peroxidation [6] | IC50 [7] | MTT TC50 [8] | ATP TC50 [9] | % Control(Compound) [10] | IC50 [11] | IC50 [12] | IC50 [13] | Total GSH TC50 [14] | Papp A→B at 60 min [15] | efflux ratio at 60 min [15] | further results |
| --- | --- | --- | --- | --- | --- | --- | --- | --- | --- | --- | --- | --- | --- | --- | --- | --- | --- | --- | --- | --- |
| Cc1cc(O)c(C(=O)/C=C/c2ccc(O)c(O)c2)cc1C [CSMC-10, 4',5'-dimethyl-2',3,4-trihydroxychalcone] | Negative (Not mutagenic < 10 μM (NEGATIVE)) | Negative (Not mutagenic < 10 μM (NEGATIVE)) | >300 µM | 100 | 1 (0–200 = 1) | 86 µM | 6.99 µM | moderate inhibition | 2 (2 = Concentration related increase with maximum values ≥ 15 pg/mL) | > 10 µM | 83 µM | 75 µM | 73.4 % Control | > 10 µM | > 10 µM | > 10 µM | 144 µM |  |  |  |
| O=c1cc(-c2cc(O)c(O)c(O)c2)oc2ccccc12 [CSMC-19, 3',4',5'-trihydroxyflavone] | Negative (Not mutagenic < 10 μM (NEGATIVE)) | Negative (Not mutagenic < 10 μM (NEGATIVE)) | >300 µM | 300 | 1 (0–200 = 1) | >300 µM | > 25 µM |  | 2 (2 = Concentration related increase with maximum values ≥ 15 pg/mL) | > 10 µM | >300 µM | 256 µM | 88.4 % Control | > 10 µM | > 10 µM | > 10 µM | >300 µM | 105 ×10⁻⁶ cm/s | 0.01 |  |
| CCc1ccc2oc(-c3ccc(O)c(O)c3)c(O)c(=O)c2c1 [CSMC-9, 6-ethyl-3,3',4'-trihydroxy flavone] | Negative (Not mutagenic < 10 μM (NEGATIVE)) | Negative (Not mutagenic < 10 μM (NEGATIVE)) | >300 µM | 300 | 1 (0–200 = 1) | 82 µM | 11.6 µM |  | 0 | > 10 µM | 81 µM | 80 µM | 97.0 % Control | > 10 µM | > 10 µM | > 10 µM | 149 µM | 40.9 ×10⁻⁶ cm/s | 0.19 |  |
| CCOc1cc(-c2ccc(O)c(O)c2)nc2ccccc12 [CSMC-16, 4-ethoxy-2-(3,4-dihydroxyphenyl)quinoline] | Negative (Not mutagenic < 10 μM (NEGATIVE)) | Negative (Not mutagenic < 10 μM (NEGATIVE)) | >300 µM |  |  | 215 µM | 3.99 µM | moderate inhibition | 0 | > 10 µM | 170 µM | 162 µM | 81.3 % Control | > 10 µM | > 10 µM | > 10 µM | 243 µM |  |  |  |
| CC[C@@]1(O)C(=O)OCc2c1cc1n(c2=O)Cc2cc3ccccc3nc2-1 [CAMPTOTHECIN, camptothecin, reference compound] |  |  | >300 µM | 100 | 3 (400–600 = 3) | 3.0 µM |  |  | 1 (1 = Modest increase with maximum values ≤ 15 pg/mL) |  | 3.2 µM | 5.0 µM |  |  |  |  | 5.0 µM |  |  | MemTox TC50 (μM) ([2]; listed as camptothecin): not affected; TC50 for all general toxicity measures (range over endpoints) ([16]; H4IIE cells, 24 hr, range across CeeTox endpoints): 3.0 to 5.0 µM; Ctox ranking group: probability of in vivo toxic effects ([16]; per standard CeeTox criteria): high probability (1–20 high probability) |
